Format in all cases: functional, Mus musculus
Assay [1] has as its system P388. Nature of the assay: Compound was evaluated for activity against P388 leukemia, at an intraperitoneal dose of 5 mg/kg. The essentials:
(§1)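 Mice bearing P388 leukemia were given the compound intraperitoneally, with activity read out as T/C (%). The full protocol is cited to earlier work.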

Assay [2] deals with P388. Description: Compound was evaluated for activity against P388 leukemia, at an intraperitoneal dose of 20 mg/kg. The essentials:
as §1

The test system of assay [3] is P388. Description: Compound was evaluated for activity against P388 leukemia, at an intraperitoneal dose of 50 mg/kg. The essentials: as §1
In assay [4] the test system is P388. Description: Compound was evaluated for activity against P388 leukemia, at an intraperitoneal dose of 25 mg/kg. The essentials:
as §1

The subject of assay [5] is P388. Description: Compound was evaluated for activity against P388 leukemia, at an intraperitoneal dose of 100 mg/kg. The essentials: as §1
Assay [6] deals with P388. Nature of the assay: Compound was evaluated for activity against P388 leukemia, at an intraperitoneal dose of 200 mg/kg. The essentials: as §1
Assay [7] concerns P388. Nature of the assay: Compound was evaluated for activity against P388 leukemia, at an intraperitoneal dose of 12.5 mg/kg. The essentials: as §1
The test system of assay [8] is P388. Nature of the assay: Compound was evaluated for activity against P388 leukemia, at an intraperitoneal dose of 400 mg/kg. A digest of the protocol: as §1
The subject of assay [9] is P388. Description: Compound was evaluated for activity against P388 leukemia, at an intraperitoneal dose of 3.1 mg/kg. The essentials:
as §1

Assay [10] relates to P388. Nature of the assay: Compound was evaluated for activity against P388 leukemia, at an intraperitoneal dose of 6.3 mg/kg. A digest of the protocol: as §1
For assay [11], the system named is P388. Nature of the assay: Compound was evaluated for activity against P388 leukemia, at an intraperitoneal dose of 10 mg/kg. The essentials: as §1

The term T/C denotes the result in the treated group divided by that in the control group, in per cent.

On to `COc1ccc(C(C2=C(O)C(=O)c3ccccc3C2=O)c2ccc(C(C)C)cc(=O)c2O)cc1` (configuration not stated), for which the T/C is 108% in assay [1], 129% in assay [2] and 0% in assay [3].

`COc1ccc(C(c2ccc(C(C)C)cc(=O)c2O)C2Oc3c(Cl)c(OC)cc(OC)c3C2=O)cc1` (configuration not stated): the T/C in assay [4] is listed as 117%; in assay [5], 130%; in [3], 109%.

For `COc1ccc(C(c2ccc(O)cc2O)c2ccc(C(C)C)cc(=O)c2O)cc1` (configuration not stated), the figures for the T/C in [6], in [5] and in [3] were 136%, 104% and 98%, respectively.

`COc1ccc(C(c2ccc(C(C)C)cc(=O)c2O)c2c(O)cc3oc(-c4ccccc4)cc(=O)c3c2O)cc1` (configuration not stated): the results for the T/C in assay [6], in [4] and in [5] were 148%, 127% and 136%, respectively.

Turning to `COc1ccc(C(c2ccc(C(C)C)cc(=O)c2O)c2ccc3ccccc3c2O)cc1` (configuration not stated), the figures for the T/C in [4], in assay [3] and in assay [7] were 125%, 108% and 105%, respectively.

Consider `COc1ccc(C(C2=C(C)C(=O)c3ccccc3C2=O)c2ccc(C(C)C)cc(=O)c2O)cc1` (configuration not stated), for which the T/C in assay [6] was determined as 131%; in assay [5] it was 114%; in assay [8], 72%.

As for `COc1ccc(C(c2cc(C(C)(C)C)ccc2O)c2ccc(C(C)C)cc(=O)c2O)cc1` (configuration not stated), the T/C in assay [4] is on record as 116%; in assay [5], 120%; in assay [3] it was 116%.

Regarding `COc1ccc(C(c2ccc(C(C)C)cc(=O)c2O)c2ccc3cccnc3c2O)cc1` (configuration not stated), the results for the T/C in assay [9], in [10] and in [7] were 144%, 151% and 141%, respectively.

Consider `COc1ccc(C(c2ccc(C(C)C)cc(=O)c2O)c2c(O)oc3ccccc3c2=O)cc1` (configuration not stated), for which the values for the T/C in [1], in assay [2] and in assay [11] were 128%, 127% and 117%, respectively.

As for `COc1ccc(C(c2cc(C(C)(C)C)cc(O)c2O)c2ccc(C(C)C)cc(=O)c2O)cc1` (configuration not stated), the figures for the T/C in assay [4], in [3] and in assay [7] were 127%, 168% and 110%, respectively.

On to `CCOC(c1ccc(OC)cc1)c1ccc(C(C)C)cc(=O)c1O` (configuration not stated), for which the T/C in [5] amounted to 148%.

Regarding `COc1ccc(C(c2cc(O)ccc2O)c2ccc(C(C)C)cc(=O)c2O)cc1` (configuration not stated), the T/C turned out to be 142% in assay [4], 128% in assay [3] and 128% in assay [7].

`COc1ccc(C(c2ccc(C(C)C)cc(=O)c2O)c2c(O)c(C(=O)O)cc3ccccc23)cc1` (configuration not stated): the T/C in assay [6] is 0%; in assay [2], 106%; in [5] it was 141%.
